{"source": "paper PMC8336483", "about": "(Chemical Science, 2021)", "tested_on": "MDA-MB-231 cells", "type": "cell-based, human", "details": "1 h incubation", "in_short": "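MDA-MB-231 cells incubated 1 h with fluorescent conjugates or linker-functionalised fluorescein, then analysed by fluorescence correlation spectroscopy in the cytoplasm. Probe hydrodynamic radii and cytoplasmic viscosity were first determined by FCS. Cytoplasmic diffusion coefficients came from autocorrelation curves and were compared with values predicted for free diffusion using a cytoplasm viscosity model.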", "data": [{"substance": "FAM-PEG", "values": [{"measurement": "FCS autocorrelation of fluorescence signal in cells", "value": "no autocorrelation of fluorescence signal was detected"}]}]}
